Results on 96 compounds are retold here after PubChem BioAssay AID617 (SRMLSC, 2007).

This test concerns E. coli BW25113 ΔtolC growth inhibition, OD615. In words: growth inhibitors of E. coli tolC mutant, dose response, strain BW25113 ΔtolC::kan (AID 617). Summed up:
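Test system: E. coli BW25113 ΔtolC::kan bacteria | Amount: 1:1000 diluted subculture inoculum | Medium: LB plus kanamycin | Timing: 20 h exposure at 37 °C | Signal: Absorbance at 615 nm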
Take `CCOC(=O)c1cn(CC)c2cc(N3CCCCC3)c(F)cc2c1=O`: the 50% inhibitory concentration (IC50) (commonly the concentration that gives 50% inhibition) was 3.42 µM.
With `CCc1ccccc1NS(=O)(=O)c1ccc(SC)cc1`, the IC50 was 41.6 µM.
The same measure for `CC(C)C[C@H](NC(=O)OC(C)(C)C)c1nnc(SCc2cccc(F)c2)o1`: 11.9 µM; for `c1ccc(Cn2nnc3c(N4CCN(Cc5ccc6c(c5)OCO6)CC4)ncnc32)cc1`: 22.6 µM; for `CC(C)(C)OC(=O)N1CCC[C@H]1c1nnc(SCc2ccc(Cl)cc2Cl)o1`: 11 µM.
With `C=C(C)C1CCC(C)=C1COC(=O)Nc1ccccc1` (stereo unspecified) the figure was 12.2 µM; with `Cc1onc(-c2ccccc2)c1C(=O)Nc1sc2c(c1C#N)CCC2`, 10.1 µM.
On to `COC(=O)c1cn(NC(=O)c2cnccn2)c(=O)c2ccccc12`, for which the IC50 is 2.44 µM.
The same measure for `COc1ccc(-c2[nH]c(-c3cccc(OC)c3)nc2SCC(=O)NCc2ccco2)cc1`: 11.1 µM; for `CN(c1ccccc1)C(c1ccc(F)cc1)c1nnnn1C1CCCC1` (stereo unspecified): 11.1 µM.
Regarding `CCOc1ccc(NS(=O)(=O)c2ccc(SC)cc2)cc1`, the IC50 is 6.84 µM.
With `Cc1nc2ccc(C(C(F)(F)F)(C(F)(F)F)C(F)(F)F)cc2[nH]1`, the half-maximal inhibitory concentration (IC50) is 33.4 µM.
The same measure for `O=C(Nc1ccc(Cl)c(Cl)c1)N1CCSC1c1ccco1` (stereo unspecified): 5.12 µM.
With `O=C(Nc1nc(-c2ccccc2)cs1)c1cccs1` the figure was 5.9 µM; with `O=C(NCCCc1ccccc1)c1ccccc1O`, 9.34 µM; with `Cc1c(-c2nc(N)nc(Nc3ccccc3)n2)oc2ccccc12`, 12.3 µM.
As for `CC(C)c1ccc(Nc2nc(NCc3ccco3)nc(N3CCOCC3)n2)cc1`, the IC50 was 17.5 µM.
Take `O=C(Nc1nc2ccccc2n1CCOc1ccc(Cl)cc1)c1ccco1`: the IC50 was 25.2 µM.
With `COc1ccc2nc(NC(=O)CSc3nnnn3C3CCCCC3)sc2c1`, the IC50 was 63.6 µM.
For `COC(=O)c1[nH]c2ccc(C)cc2c1NS(=O)(=O)c1ccc(F)c(C)c1`, the IC50 is 1.75 µM.
The same measure for `Oc1ccc(Cl)cc1-c1cc(-c2ccccc2)n[nH]1`: 6.46 µM; for `CC1CCCN(c2ccc(C(=O)NCCc3ccccc3)cn2)C1` (stereo unspecified): 49.4 µM; for `COC(=O)c1ccc(/C(O)=C(\C#N)c2nc3ccccc3s2)cc1`: 2.51 µM.
With `CCOC(=O)C1CCN(C(c2cccnc2)c2c(NC(=O)c3ccco3)sc(C)c2C)CC1` (stereo unspecified) the figure was 13.6 µM; with `O=C1[C@H]2[C@@H](C(=O)N1c1cc(Cl)cc(Cl)c1)[C@]1(C(=O)Nc3ccccc31)N1CCC[C@@H]21`, 10.1 µM; with `CCOC(=O)C1=C(N)OC2=C(C(=O)CCC2)C12C(=O)N1c3c(ccc(C)c32)C(C)=CC1(C)C` (stereo unspecified), 13.8 µM.
As for `CCCCCCn1c2c(c(=N)c3c1CCC3)CCC2`, the 50% inhibitory concentration (IC50) was 10.2 µM.
`O=C(OC1CCCCC1)c1ccc(NC(=O)c2ccco2)cc1`: the IC50 is 6.09 µM.
As for `COc1ccc2c(-c3ccccc3)cc(N3CCOCC3)nc2c1`, the IC50 is 17.9 µM.
With `CC1CN(S(=O)(=O)c2ccc(C(=O)Nc3nnc(-c4ccc5c(c4)CCCC5)o3)cc2)CC(C)O1` (stereo unspecified) the figure was 0.77 µM.
The same measure for `Cc1nn(-c2ccccc2)c(Cl)c1C(=O)Nc1nnc(C2CCCC2)s1`: 8.48 µM.
With `CCOC(=O)c1ccc(-n2[nH]c(-c3ccccc3)cc2=O)cc1` the figure was 8.26 µM; with `COc1ccc(C(C(O)C(=O)c2c[nH]c3ccccc23)N2CCN(c3ccccc3)CC2)cc1` (stereo unspecified), 7.52 µM.
Consider `CCOC(=O)c1c(C)c(C(=O)Nc2cc(OC)ccc2OC)c(C)n1CC`, for which the IC50 was 24.3 µM.
As for `CCCN(CCC)c1nc2ccccc2nc1C(C#N)C(=O)OCCOC` (stereo unspecified), the IC50 is 15.7 µM.
The same measure for `CC(C)c1nc(N2CCN(C(=O)c3ccco3)CC2)c2c3c(sc2n1)CCCC3`: 13.6 µM; for `CCc1nc(N2CCCCC2)c2oc3ccccc3c2n1`: 16.2 µM.
As to `CC(=O)Nc1cccc(NC(=O)CSc2ncc(-c3ccc(Cl)cc3)n2Cc2ccco2)c1`, the IC50 was 2.99 µM.
`Cc1ccc(-c2nnn(CC(=O)N(Cc3ccco3)C(C(=O)NC(C)(C)C)c3cccs3)n2)o1` (stereo unspecified): the IC50 was 23.3 µM.
With `CC(C)N1CCC2(CC1)N=C(c1ccc3c(c1)OCO3)CC(c1cc(Cl)ccc1O)N2` (stereo unspecified) the figure was 9.86 µM; with `COc1ccccc1-c1cc(C(=O)N2CCN(c3ccccc3OC)CC2)no1`, 17.9 µM; with `CCOc1ccc2nc(N3CCCN(C(=O)Nc4ccccc4C)CC3)c(C#N)cc2c1`, 36.3 µM.
Consider `COc1cc2c3c(c1)C1(C(=O)N3C(C)(C)C=C2C)C(C#N)=C(N)Oc2cc(O)ccc21` (stereo unspecified), for which the IC50 was 6.64 µM.
Turning to `Cc1cc2n(n1)C(c1ccc3c(c1)OCO3)Nc1c(C)cccc1-2` (stereo unspecified), the IC50 was 29.6 µM.
As to `CCCCCn1c(N2CCC(Cc3ccccc3)CC2)nc2c1c(=O)[nH]c(=O)n2C`, the IC50 was 6.18 µM.
With `N#CCSc1n[nH]c2nc3c(c(=O)n12)C1(CCCC1)Cc1ccccc1-3` the figure was 4.21 µM; with `CCCCSC1=C(C#N)C(c2ccccc2C)C(C(=O)OCC)C(=O)N1` (stereo unspecified), 11.5 µM; with `CS(=O)(=O)N(Cc1nc2sc3c(c2c(=O)[nH]1)CCCC3)C1CCCCC1`, 8.1 µM.
As to `O=S(=O)(c1ccccc1)c1nc(-c2ccco2)oc1N1CCCCCC1`, the half-maximal inhibitory concentration (IC50) is 11.2 µM.
With `c1ccc(Nc2nc(-c3cccs3)cs2)nc1` the figure was 12.9 µM; with `CCn1c(=N)n(CC(=O)C23CC4CC(CC(C4)C2)C3)c2ccccc21`, 13 µM; with `COc1ccc(S(=O)(=O)Nc2ccc(S(=O)(=O)N3CCCCC3)cc2)cc1`, 15 µM.
With `COc1nnc(-c2ccc(N3CCCCC3)c(N)c2)c2ccccc12` the figure was 11.9 µM.
In the case of `CCCn1c(CNc2ccc(Br)cc2)nc2ccccc21`, the IC50 was 6.22 µM.
As for `C=CCc1c(C)nc(SCc2nc3ccccc3c(=O)[nH]2)[nH]c1=O`, the IC50 is 6.54 µM.
The same measure for `CCOC(=O)c1sc(NC(=O)c2c(C)nn(Cc3ccccc3)c2C)cc1C`: 9.35 µM; for `COc1ccccc1-c1nnc2sc(COc3ccc(Cl)cc3)nn12`: 16.4 µM.
For the compound `CC1CCN(S(=O)(=O)c2ccc(Cl)cc2Br)CC1`, the IC50 is 17.5 µM.
The same measure for `CC(C)(C)c1ccc(-c2nnc(SCCC#N)n2C2CCCC2)cc1`: 15.8 µM.
`Cc1cccc(N2CCN(C(=O)c3cn(C)c(=O)c4c3c3ccccc3n4C)CC2)c1C`: the IC50 was 16 µM.
With `CCc1cc(C(=O)COc2ccccc2F)c(O)cc1O` the figure was 10.8 µM.
On to `CCOC(=O)c1cnn(-c2nc3sc4c(c3c(=O)[nH]2)CCCC4)c1N`, for which the IC50 is 0.28 µM.
For the compound `Cc1oc(C(C)(C)C)cc1C(=O)Nc1ccc2c(c1)OCCO2`, the IC50 was 18.9 µM.
`O=C(Nc1ccc(Br)c(Cl)c1)c1ccco1`: the IC50 is 8.74 µM.
With `CCOC(=O)c1ccc(Oc2nc(NC(C)(C)C)nc(N(C)C)n2)cc1` the figure was 14.9 µM; with `Cc1ccc(Nc2nc(N)nc(CN3CCN(c4ccccc4)CC3)n2)cc1Cl`, 5.97 µM.
The same measure for `O=C1c2ccccc2C(Nc2cccc(C(F)(F)F)c2)N1Cc1ccco1` (stereo unspecified): 7.32 µM; for `CC1CCN(c2nc3ccccc3nc2C(C#N)S(=O)(=O)c2ccccc2)CC1` (stereo unspecified): 9.39 µM.
Consider `CCN(CC)c1ccc(C(=O)n2cnc3ccccc32)cc1`, for which the IC50 is 15 µM.
Regarding `CCCCCCOC(=O)C(C#N)c1nc2ccccc2nc1N1CCN(C)CC1` (stereo unspecified), the half-maximal inhibitory concentration (IC50) was 12.9 µM.
Regarding `Cc1noc(C)c1S(=O)(=O)N(CCc1ccccc1)Cc1ccccc1`, the IC50 is 16.6 µM.
As to `CCCCCCn1c(N2CCN(c3ccccc3)CC2)nc2c1c(=O)n(C)c(=O)n2C`, the IC50 was 10.1 µM.
The same measure for `COc1ccc(-n2c(COc3ccccc3)nnc2SCc2ccc(C#N)cc2)cc1`: 14.2 µM; for `O=C(CCC1CCCC1)c1c(O)c2ccccc2oc1=O`: 0.96 µM.
On to `CCCCC(=O)Nc1cccc(-c2nnc(-c3ccccc3)o2)c1`, for which the IC50 was 16.9 µM.
Consider `O=C(CCSc1nnc2scc(-c3ccccc3)n12)Nc1nc(-c2ccccc2)ns1`, for which the IC50 is 16.6 µM.
For the compound `CCOC(=O)c1cc(C)n(S(=O)(=O)c2ccc(C)cc2)c1C`, the IC50 is 12.4 µM.
For the compound `Cc1ccc(Cl)cc1N1CCN(C(=O)c2ccc(NS(=O)(=O)c3c(C)noc3C)cc2)CC1`, the IC50 was 29.4 µM.
As to `c1ccc(-c2ccccc2-c2nc(-c3cccnc3)no2)cc1`, the IC50 is 13.9 µM.
With `Cc1ccc(SCC(=O)N(Cc2nc(-c3ccccc3)no2)C(C)C)cc1` the figure was 10.8 µM; with `COc1cc(NS(=O)(=O)c2ccc(OC)c(C)c2C)c(OC)cc1Cl`, 16.8 µM; with `CCOC(=O)c1c(NC(=O)CN2CCCCC2)sc2c1CCN(C(=O)OCC)C2`, 10.7 µM.
With `COc1cc(S(=O)(=O)N2CCC(O)(c3cccc(C(F)(F)F)c3)CC2)ccc1-n1cnnn1` the figure was 11.1 µM.
Take `O=C(CSc1nc2ccccc2o1)Nc1nc2c(s1)CCCC2`: the half-maximal inhibitory concentration (IC50) was 8.02 µM.
With `CC1CC(N(C(=O)c2ccco2)c2ccccc2)c2ccccc2N1` (stereo unspecified), the IC50 was 13.4 µM.
Regarding `CCCCc1cc(O)c(CCCC)c(O)c1`, the IC50 was 10.9 µM.
With `Clc1ccc(C2=Nn3c(nnc3-c3n[nH]c4c3CCC4)SC2)cc1Cl` the figure was 11 µM; with `N#Cc1nc(Cc2ccccc2)oc1NCCc1ccccc1`, 8.5 µM.
Take `N#Cc1ccc(CSc2nnc(-c3cccs3)n2-c2ccccc2)cc1`: the IC50 was 15.6 µM.
With `CCc1nc2ccccc2c(=O)n1NC(=O)c1c(O)c2cccc3c2n(c1=O)CCC3` the figure was 12.2 µM.
In the case of `COc1ccccc1N1CCN(C(c2ccc(Cl)cc2)c2nnnn2C(C)(C)C)CC1` (stereo unspecified), the concentration for half-maximal inhibition (IC50) is 26.5 µM.
As to `c1ccc(CSc2nnc(-c3cccs3)n2Cc2ccco2)cc1`, the IC50 was 13.2 µM.
In the case of `COc1ccc(/C=N/n2c(SC)nnc2-c2ccccc2)cc1C`, the IC50 is 16.5 µM.
`COc1ccccc1-c1nnc(SC/C(O)=C(\C#N)c2nc3ccccc3[nH]2)n1C1CCCCC1`: the IC50 was 10.2 µM.
In the case of `COc1ccc(-c2noc(Cc3ccc(Cl)cc3)n2)cc1OC`, the IC50 is 75 µM.
In the case of `O=C(CN(C1CC1)S(=O)(=O)c1ccc(S(=O)(=O)NC2CCCCC2)cc1)Nc1ccccc1`, the IC50 is 10.5 µM.
